Tests used:
[1] = Antagonist activity at Group II Metabotropic glutamate receptor in rat spinal cord; assay type: functional
Outline: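 Neonatal rat spinal cord preparation. Concentration–response curves to (1S,3S)-ACPD or (2R,4R)-APDC were built with and without antagonist to give an apparent K_D. For weak antagonists, a single antagonist concentration was tested against a single agonist-induced response in triplicate and reported as % antagonism.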

[2] = Antagonist activity at Group III Metabotropic glutamate receptor in rat spinal cord; assay type: functional
Outline: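 Neonatal rat spinal cord preparation. Concentration–response curves to the group III agonist (S)-AP4 were constructed with and without the antagonist, and an apparent KD was derived from the curve shift.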

[3] = Antagonist activity at Group I Metabotropic glutamate receptor in rat spinal cord in the presence of (1S,3R)APCD at 1 mM as agonist challenge
[4] = Antagonist activity at Group I Metabotropic glutamate receptor in rat spinal cord; Not effective at 1 mM; assay type: functional
[5] = Antagonist activity at Group III Metabotropic glutamate receptor in rat spinal cord; Not effective at 50 uM; assay type: functional
[6] = Antagonist activity at Group III Metabotropic glutamate receptor in rat spinal cord; Not effective at 1 mM; assay type: functional
[7] = Antagonist activity at Group II Metabotropic glutamate receptor in rat spinal cord in the presence of (2R,4R)APDC at 1 uM as agonist challenge; assay type: functional
Outline: (§1)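 Neonatal rat spinal cord, one-point assay run in triplicate. A single antagonist concentration was tested against a single agonist-evoked response, expressed as percent antagonism. The agonist was (2R,4R)-APDC for group II and (S)-AP4 for group III.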

[8] = Antagonist activity at Group III Metabotropic glutamate receptor in rat spinal cord in the presence of (S)AP4 at 100 uM as agonist challenge; assay type: functional; outline: as §1
[9] = Antagonist activity at Group I Metabotropic glutamate receptor in rat spinal cord; assay type: functional

SMILES: NC(C(=O)O)(c1ccc(P(=O)(O)O)cc1)C1CC1 (centres undefined)
- KDs [1]: 53 µM
- KDs [2]: 1.7 µM
- Inhibition [3]: 70%

SMILES: CC(N)(C(=O)O)c1ccc(P(=O)(O)O)cc1 (centres undefined)
- KDs [4]: No effect
- KDs [1]: 113 µM
- KDs [2]: 9.2 µM

SMILES: Cc1cc(C(C)(N)C(=O)O)ccc1P(=O)(O)O (centres undefined)
- KDs [2]: 5.5 µM

SMILES: CC(N)(C(=O)O)c1ccc(P(=O)(O)O)c(Cl)c1 (centres undefined)
- KDs [4]: No effect
- KDs [1]: 726 µM
- KDs [2]: 6.8 µM

SMILES: COc1cc(C(N)(C(=O)O)C2CC2)ccc1P(=O)(O)O (centres undefined)
- KDs [5]: No effect

SMILES: CC(N)(C(=O)O)c1cccc(CP(=O)(O)O)c1 (centres undefined)
- KDs [6]: No effect

SMILES: COc1cc(C(C)(N)C(=O)O)ccc1P(=O)(O)O (centres undefined)
- KDs [7]: 51 µM
- KDs [8]: 4.8 µM

SMILES: Cc1cc(P(=O)(O)O)ccc1C(C)(N)C(=O)O (centres undefined)
- KDs [2]: 180 µM

SMILES: CC(N)(C(=O)O)c1ccc(C(=O)O)cc1 (centres undefined)
- KDs [9]: 144 µM
- KDs [1]: 479 µM
- KDs [2]: 227 µM

SMILES: CCOP(=O)(O)c1ccc(C(C)(N)C(=O)O)cc1OC (centres undefined)
- KDs [8]: 13 µM

From ChEMBL document CHEMBL1134233, “Synthesis of phenylglycine derivatives as potent and selective antagonists of group III metabotropic glutamate receptors” (2001)
